# Measurements reported in ChEMBL document CHEMBL2034979, “Design, synthesis and antiviral activity of novel quinazolinones” (Eur J Med Chem, 2012).
# Legend:
# [1] = Cytotoxicity against human TZM-bl cells at 10 uM after 48 hrs by MTT assay; format: cell-based
# In short: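 TZM-bl cells plated and held 18 h at 37 °C, then exposed to compounds for 48 h. MTT (5 mg/mL stock, 20 µL per well) added and incubated 3 h at 37 °C. Plates shaken 10 min at room temperature. OD550 read against a 690 nm reference. Single test concentration of 10 µM.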
# [2] = tested on: Human immunodeficiency virus; assay: Antiviral activity against HIV infected in human TZM-bl cells at 10 uM after 48 hrs by luciferase-based reporter gene assay; format: functional; settings: Human immunodeficiency virus 1, TZM-bl
# In short: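 TZM-bl cells seeded at 10^4 cells/well. Next day, compounds were added at 10 µM with AZT and MK-0518 reference controls, then pseudotyped HIV-1 was added (final DMSO 2%). Plates were incubated 48 h at 37 °C in humidified CO2. Steady-Glo substrate was added, cells lysed 20 min in the dark, and luciferase luminescence was read.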
# Tobacco mosaic virus [3] = assay: In vivo antiviral activity against TMV assessed as curative effect at 500 ug/mL; format: functional
# Tobacco mosaic virus [4] = assay: In vivo antiviral activity against TMV assessed as viral inactivation effect at 500 ug/mL; format: functional
# Tobacco mosaic virus [5] = assay: In vivo antiviral activity against TMV assessed as protection effect at 500 ug/mL; format: functional
# Tobacco mosaic virus [6] = assay: In vitro antiviral activity against TMV assessed as inhibition rate at 500 ug/mL; format: functional
SMILES,Activity [1],inhibition at 10 µM [2],Activity (Tobacco mosaic virus [3]),Activity (Tobacco mosaic virus [4]),Activity (Tobacco mosaic virus [5]),inhibition at 500 µg/mL (Tobacco mosaic virus [6])
Cn1c(-c2ccc([N+](=O)[O-])cc2)nc2ccc(C(=O)NCc3ccc(F)cc3)c(O)c2c1=O,Non-toxic,77.5%,,,,
COc1c(C(=O)NCc2ccc(F)cc2)ccc2nc(-c3ccc(F)cc3)n(C)c(=O)c12,Non-toxic,27.6%,8.2%,13.3%,7.4%,
COc1c(C(=O)NCc2ccc(F)cc2)ccc2c1C(=O)N(C)C(c1ccco1)N2 (centres undefined),Non-toxic,8.1%,0%,8.2%,0%,7.5%
Cn1c(Cc2ccc(F)cc2)nc2ccc(C(=O)NCc3ccc(F)cc3)c(O)c2c1=O,Non-toxic,49.5%,,,,
COc1c(C(=O)NCc2ccc(F)cc2)ccc2c1C(=O)N(C)C(c1cccs1)N2 (centres undefined),Non-toxic,17.5%,0%,13.7%,5.4%,16.3%
COc1c(C(=O)NCc2ccc(F)cc2)ccc2c1C(=O)N(C)C(c1ccc([N+](=O)[O-])cc1)N2 (centres undefined),Non-toxic,64.9%,15%,18.9%,20.3%,19.5%
CCCCC1Nc2ccc(C(=O)NCc3ccc(F)cc3)c(OC)c2C(=O)N1C (centres undefined),Non-toxic,3.2%,,,,
COc1c(C(=O)NCc2ccc(F)cc2)ccc2c1C(=O)N(C)C(Cc1ccc([N+](=O)[O-])cc1)N2 (centres undefined),Non-toxic,-17.7%,,,,
NC(=O)c1ncn([C@@H]2O[C@H](CO)[C@@H](O)[C@H]2O)n1 [RIBAVIRIN],,,32.7%,34.2%,39.6%,38.5%
Cn1c(-c2cccs2)nc2ccc(C(=O)NCc3ccc(F)cc3)c(O)c2c1=O,Non-toxic,33.2%,10.9%,8.2%,9.8%,14.5%
COc1c(C(=O)NCc2ccc(F)cc2)ccc2c1C(=O)N(C)C(Cc1ccc(F)cc1)N2 (centres undefined),Non-toxic,15.6%,,,,
Cn1c(-c2ccc(F)cc2)nc2ccc(C(=O)NCc3ccc(F)cc3)c(O)c2c1=O,Non-toxic,68.4%,,,,
COc1c(C(=O)NCc2ccc(F)cc2)ccc2nc(Cc3ccc(F)cc3)n(C)c(=O)c12,Non-toxic,-27.4%,15.2%,10.6%,17.7%,21.2%
Cc1nnc(C(=O)NC(C)(C)c2nc(C(=O)NCc3ccc(F)cc3)c(O)c(=O)n2C)o1 [RALTEGRAVIR],,95.2%,,,,
CCCCc1nc2ccc(C(=O)NCc3ccc(F)cc3)c(O)c2c(=O)n1C,Non-toxic,2.4%,,,,
COc1c(C(=O)NCc2ccc(F)cc2)ccc2nc(Cc3ccc([N+](=O)[O-])cc3)n(C)c(=O)c12,Non-toxic,-33.8%,0%,0%,12.4%,
Cn1c(-c2ccccn2)nc2ccc(C(=O)NCc3ccc(F)cc3)c(O)c2c1=O,Non-toxic,-11%,,,,
COc1c(C(=O)NCc2ccc(F)cc2)ccc2nc(-c3ccco3)n(C)c(=O)c12,Non-toxic,1.6%,8.9%,0%,11.7%,10%
COc1c(C(=O)NCc2ccc(F)cc2)ccc2nc(-c3ccccn3)n(C)c(=O)c12,Non-toxic,44.6%,17.6%,29.4%,19.5%,21.3%
Cn1c(Cc2ccc([N+](=O)[O-])cc2)nc2ccc(C(=O)NCc3ccc(F)cc3)c(O)c2c1=O,Non-toxic,29%,13.3%,12.7%,16.8%,18.4%
COc1c(C(=O)NCc2ccc(F)cc2)ccc2c1C(=O)N(C)C(c1ccc(F)cc1)N2 (centres undefined),Non-toxic,31%,26.3%,30.4%,28.9%,24.2%
COc1c(C(=O)NCc2ccc(F)cc2)ccc2nc(-c3ccc([N+](=O)[O-])cc3)n(C)c(=O)c12,Non-toxic,-3.8%,,,,
CCCCc1nc2ccc(C(=O)NCc3ccc(F)cc3)c(OC)c2c(=O)n1C,Non-toxic,19.1%,,,,
Cn1c(-c2ccco2)nc2ccc(C(=O)NCc3ccc(F)cc3)c(O)c2c1=O,Non-toxic,-9.2%,,,,
COc1c(C(=O)NCc2ccc(F)cc2)ccc2nc(-c3cccs3)n(C)c(=O)c12,Non-toxic,25.1%,9.4%,20.4%,12.7%,0%
Cc1cn([C@H]2C[C@H](N=[N+]=[N-])[C@@H](CO)O2)c(=O)[nH]c1=O [ZIDOVUDINE],,98.1%,,,,
COc1c(C(=O)NCc2ccc(F)cc2)ccc2c1C(=O)N(C)C(c1ccccn1)N2 (centres undefined),Non-toxic,9.9%,0%,15.2%,8.7%,0%
